According to ChEMBL document CHEMBL4270634, “Benzothiazole carbamates and amides as antiproliferative species” (Eur J Med Chem, 2018):
Activity calls are given as the source filed them. The rule behind the calls is not given here.

Key:
Mus musculus [1] = assay: Acute toxicity in athymic nude mouse at 100 to 400 mg/kg ip administered as single dose measured after 14 days; type: organism-based; details: in vivo, 336 h
How it was run: (§1)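 Single i.p. injection into nontumored female athymic nude mice as an NCI maximum-tolerated-dose acute toxicity assay.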

NTERA-2-cl-D1 [2] = assay: Cell cycle arrest in human NT2/D1 cells assessed as accumulation at G2/M phase at 1 uM after 24 hrs by propidium iodide staining based flow cytometry (reference value: 27.95%); type: functional
NTERA-2-cl-D1 [3] = assay: Cell cycle arrest in human NT2/D1 cells assessed as accumulation at S phase at 1 uM after 24 hrs by propidium iodide staining based flow cytometry (reference value: 17.80%); type: functional
NTERA-2-cl-D1 [4] = assay: Anti-invasive activity in human NT2/D1 cells at IC50 measured after 24 hrs by matrigel coated transwell assay relative to control; type: functional
How it was run: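 Cells pretreated 24 h in complete medium at IC₅₀ concentrations, then seeded in serum-free medium onto Matrigel-coated transwell inserts with FBS as chemoattractant. Invasion allowed for 48 h; invaded cells fixed, stained and counted microscopically in five fields. Result expressed as % of untreated invasion. Means ± SEM of two independent experiments.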

NTERA-2-cl-D1 [5] = assay: Induction of cell detachment in human NT2/D1 cells assessed as live floating cells at 1 uM after 24 hrs by trypan blue exclusion assay relative to floating cell number; type: functional
MCF7 [6] = assay: Decrease in ROS production in human MCF7 cells at 25 uM measured after 24 hrs by DCFH-DA probe based flow cytometric analysis; type: functional; parameters: scale not given: the % may be the effect or the level left
How it was run: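 MCF-7 cells exposed 24 h at 25 µM. Intracellular ROS measured by flow cytometry with DCFH-DA and compared to untreated control cells.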

MCF7 [7] = assay: Induction of apoptosis in human MCF7 cells assessed as late apoptotic cells at 25 uM after 48 hrs by Annexin V-FITC/PI staining based flow cytometry (reference value: 2.95%); type: functional
MCF7 [8] = assay: Induction of apoptosis in human MCF7 cells assessed as decrease in Bcl-2 protein expression level at IC50 measured after 48 hrs by flow cytometric analysis; type: functional, cell-based
MCF7 [9] = assay: Induction of apoptosis in human MCF7 cells assessed as necrotic cells at 25 uM after 24 hrs by Annexin V-FITC/PI staining based flow cytometry (reference value: 2.62%); type: functional
MCF7 [10] = assay: Induction of apoptosis in human MCF7 cells assessed as increase in Bax protein expression level at IC50 measured after 24 to 48 hrs by flow cytometric analysis; type: functional, cell-based
MCF7 [11] = assay: Decrease in ROS production in human MCF7 cells at IC50 measured after 24 to 48 hrs by DCFH-DA probe based flow cytometric analysis; type: functional, cell-based
MCF7 [12] = assay: Cell cycle arrest in human MCF7 cells assessed as accumulation at G2/M phase at 25 uM after 24 hrs by propidium iodide staining based flow cytometry (reference value: 27.04%); type: functional
MCF7 [13] = assay: Induction of apoptosis in human MCF7 cells assessed as early apoptotic cells at 25 uM after 24 hrs by Annexin V-FITC/PI staining based flow cytometry (reference value: 1.30%); type: functional
How it was run: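 MCF-7 cells were treated for 24 h at a single concentration (25 µM or 30 µM, depending on compound). Apoptosis was assessed by bivariate Annexin V-FITC/PI flow cytometry, distinguishing early apoptotic from late apoptotic/necrotic cells, against untreated control.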

MCF7 [14] = assay: Cell cycle arrest in human MCF7 cells assessed as accumulation at G0/G1 phase at 25 uM after 24 hrs by propidium iodide staining based flow cytometry (reference value: 44.23%); type: functional
MCF7 [15] = assay: Cell cycle arrest in human MCF7 cells assessed as accumulation at sub-G1 phase at 25 uM after 48 hrs by propidium iodide staining based flow cytometry (reference value: 0.41%); type: functional
MCF7 [16] = assay: Induction of apoptosis in human MCF7 cells assessed as late apoptotic cells at 25 uM after 24 hrs by Annexin V-FITC/PI staining based flow cytometry (reference value: 2.78%); type: functional
Mus musculus [17] = assay: Acute toxicity in athymic nude mouse at 50 to 200 mg/kg ip administered as single dose measured after 14 days; type: organism-based; details: in vivo, 336 h; how it was run: as §1
MCF7 [18] = assay: Induction of apoptosis in human MCF7 cells assessed as increase in p53 protein expression level at IC50 measured after 24 to 48 hrs by flow cytometric analysis; type: functional, cell-based
MCF7 [19] = assay: Induction of apoptosis in human MCF7 cells assessed as decrease in p73 protein expression level at IC50 measured after 24 to 48 hrs by flow cytometric analysis; type: functional, cell-based
MCF7 [20] = assay: Cell cycle arrest in human MCF7 cells assessed as accumulation at G0/G1 phase at 25 uM after 48 hrs by propidium iodide staining based flow cytometry (reference value: 48.80%); type: functional
MCF7 [21] = assay: Induction of mitochondrial membrane potential loss in human MCF7 cells at IC50 measured after 24 hrs by Rh123 dye-based flow cytometric analysis; type: functional, cell-based
How it was run: (§2)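 Mitochondrial membrane potential was assessed by Rh123 incorporation with flow cytometry and compared with untreated cells.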

MCF7 [22] = assay: Effect on cyclin B1 levels in human MCF7 cells at 25 uM after 24 hrs by propidium iodide staining based flow cytometry (reference value: 26.6%); type: functional
How it was run: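 MCF-7 cells treated 24 h at 25 µM or 30 µM; intracellular cyclin B1 level measured by flow cytometry.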

MCF7 [23] = assay: Cell cycle arrest in human MCF7 cells assessed as accumulation at S phase at 25 uM after 24 hrs by propidium iodide staining based flow cytometry (reference value: 28.27%); type: functional
MCF7 [24] = assay: Cell cycle arrest in human MCF7 cells assessed as accumulation at S phase at 25 uM after 48 hrs by propidium iodide staining based flow cytometry (reference value: 23.07%); type: functional
MCF7 [25] = assay: Cell cycle arrest in human MCF7 cells assessed as accumulation at G2/M phase at 25 uM after 48 hrs by propidium iodide staining based flow cytometry (reference value: 28.03%); type: functional
MCF7 [26] = assay: Effect on Bcl-2 protein expression level in human MCF7 cells at IC50 measured after 24 hrs by flow cytometric analysis; type: functional, cell-based
How it was run: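 Bax and Bcl-2 expression in MCF-7 cells quantified by FACS after 24 and 48 h at a single equipotent (IC₅₀) concentration; Bax/Bcl-2 ratio expressed as fold of untreated control.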

MCF7 [27] = assay: Cell cycle arrest in human MCF7 cells assessed as accumulation at sub-G1 phase at 25 uM after 24 hrs by propidium iodide staining based flow cytometry (reference value: 0.65%); type: functional
MCF7 [28] = assay: Induction of apoptosis in human MCF7 cells assessed as early apoptotic cells at 25 uM after 48 hrs by Annexin V-FITC/PI staining based flow cytometry (reference value: 0.98%); type: functional
MCF7 [29] = assay: Cell cycle arrest in human MCF7 cells at 25 uM by propidium iodide staining based flow cytometry; type: functional; details: TDE = time-dependent effect
MCF7 [30] = assay: Induction of mitochondrial membrane potential loss in human MCF7 cells at IC50 measured after 48 hrs by Rh123 dye-based flow cytometric analysis; type: functional; how it was run: as §2
MCF7 [31] = assay: Induction of apoptosis in human MCF7 cells assessed as necrotic cells at 25 uM after 48 hrs by Annexin V-FITC/PI staining based flow cytometry (reference value: 0.82%); type: functional

Question: Which results are given for `CCCCSc1ccc2nc(NC(=O)OCCC)sc2c1`?
Answer: Activity (Mus musculus [1]): Non-Toxic; Activity (NTERA-2-cl-D1 [2]): 67.75%; Activity (NTERA-2-cl-D1 [3]): 9.9%; Activity (NTERA-2-cl-D1 [4]): 95%; Activity (NTERA-2-cl-D1 [5]): 61%

Question: Which Activity (MCF7 [6]) does the source give for `CCCOC(=O)Nc1nc2ccc(OCC)cc2s1` here?
Answer: The Activity was 15%.

Question: Which results are given for `CCCOC(=O)Nc1nc2ccc(SCCC)cc2s1`?
Answer: Activity (MCF7 [7]): 7.53%; Activity (MCF7 [8]): Active; Activity (MCF7 [9]): 3.53%; Activity (MCF7 [10]): Active; Activity (MCF7 [11]): Active; Activity (NTERA-2-cl-D1 [2]): 41.72%; Activity (NTERA-2-cl-D1 [3]): 14.51%; Activity (MCF7 [12]): 40.66%; Activity (MCF7 [13]): 21%; Activity (MCF7 [14]): 15.62%; Activity (MCF7 [15]): 50.4%; Activity (MCF7 [16]): 4.33%; Activity (NTERA-2-cl-D1 [4]): 70%; Activity (NTERA-2-cl-D1 [5]): 29%; Activity (Mus musculus [17]): Non-Toxic; Activity (MCF7 [18]): Active; Activity (MCF7 [19]): inactive; Activity (MCF7 [20]): 18.82%; Activity (MCF7 [21]): Active; Activity (MCF7 [22]): 50.8%; Activity (MCF7 [23]): 19.3%; Activity (MCF7 [24]): 15.9%; Activity (MCF7 [25]): 15.25%; Activity (MCF7 [26]): inactive; Activity (MCF7 [27]): 24.58%; Activity (MCF7 [28]): 61.06%; Activity (MCF7 [29]): Tde; Activity (MCF7 [30]): >80%; Activity (MCF7 [31]): 2.61%
